Data set [1] has as its system HeLa. Nature of the data set: Cytotoxicity against human HeLa cells after 72 hrs by MTT assay. The class given is cell-based. A digest of the protocol:
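HeLa cells exposed 72 h in complete medium to 0.4, 2, 10, 50 and 250 µM; viability read by MTT. Means ± SE of 3 independent experiments run in triplicate.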

In data set [2] the test system is HeLa. Nature of the data set: Down regulation of GCRalpha expression in human HeLa cells at 0.4 uM after 24 hrs by Taqman-based real-time PCR analysis relative to control. Format: functional. A digest of the protocol:
(§1)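 GCR transcripts quantified in HeLa cells after 24 h treatment at 0.4 and 2 µM. Means ± SD of 3 independent experiments; compared by one-way ANOVA.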

Data set [3] relates to HeLa. Nature of the data set: Down regulation of GCRalpha expression in human HeLa cells at 2 uM after 24 hrs by Taqman-based real-time PCR analysis relative to control. Format: functional, cell-based. In short, it runs like this:
as §1

In data set [4] the target is T1, Glucocorticoid receptor (Homo sapiens) (UniProt P04150).
T1 sequence (whole entry): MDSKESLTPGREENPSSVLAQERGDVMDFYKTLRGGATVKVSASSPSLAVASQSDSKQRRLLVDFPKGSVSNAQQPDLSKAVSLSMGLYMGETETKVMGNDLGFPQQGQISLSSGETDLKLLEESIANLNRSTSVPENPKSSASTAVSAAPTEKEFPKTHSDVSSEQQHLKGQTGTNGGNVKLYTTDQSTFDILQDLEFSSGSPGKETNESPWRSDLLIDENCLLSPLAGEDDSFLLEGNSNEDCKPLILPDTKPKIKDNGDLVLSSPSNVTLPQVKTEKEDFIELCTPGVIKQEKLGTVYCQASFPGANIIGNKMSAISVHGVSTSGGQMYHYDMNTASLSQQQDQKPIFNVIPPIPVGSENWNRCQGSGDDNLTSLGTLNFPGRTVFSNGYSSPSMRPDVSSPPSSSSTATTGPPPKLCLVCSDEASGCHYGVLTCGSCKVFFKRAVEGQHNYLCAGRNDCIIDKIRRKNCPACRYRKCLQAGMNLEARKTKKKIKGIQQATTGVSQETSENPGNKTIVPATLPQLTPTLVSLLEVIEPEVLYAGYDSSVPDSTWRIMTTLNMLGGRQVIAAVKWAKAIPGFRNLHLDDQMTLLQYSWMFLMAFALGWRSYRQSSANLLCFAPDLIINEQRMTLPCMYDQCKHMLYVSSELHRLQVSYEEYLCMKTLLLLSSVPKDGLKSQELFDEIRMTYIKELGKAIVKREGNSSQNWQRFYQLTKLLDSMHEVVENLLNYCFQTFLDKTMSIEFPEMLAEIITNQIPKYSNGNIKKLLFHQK
Nature of the data set: Transrepression of GCR in human HeLa cells assessed as down regulation of GILZ mRNA expression at 0.4 uM after 24 hrs by Taqman-based real-time PCR analysis. The class given is cell-based. A digest of the protocol:
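GILZ expression measured in HeLa cells after 24 h treatment at 0.4 and 2 µM, relative to untreated cells.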

The target in data set [5] is T1, Glucocorticoid receptor (Homo sapiens). Description: Transrepression of GCR (unknown origin) expressed in human fibrosarcoma cells assessed as inhibition of DEX-induced GCR activation at 0.1 uM after 6 hrs by luciferase reporter gene assay relative to DEX; values are per cent of control.
Data set [6] shares this target. Nature of the data set: Transactivation of GCR (unknown origin) expressed in human fibrosarcoma cells at 0.1 uM after 6 hrs by luciferase reporter gene assay. Format: cell-based. In short, it runs like this:
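GCR luciferase reporter run with single compound at 0.1 µM to probe agonism; reference agonist DEX at 1 µM.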

For data set [7] the target is unchanged. Description: Transrepression of GCR in human HeLa cells assessed as suppression of DEX-induced GILZ mRNA expression at 0.4 to 2 uM after 24 hrs by Taqman-based real-time PCR analysis. Format: cell-based. A digest of the protocol:
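HeLa cells treated 24 h with DEX alone (0.1 µM) or DEX plus compound; GILZ transcription measured. RU486 plus DEX served as competitive-antagonist control.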

Data set [8] has the same target. Nature of the data set: Transrepression of GCR (unknown origin) expressed in human fibrosarcoma cells assessed as suppression of TNF-induced NFkappaB activity at 1 uM pretreated for 2 hrs followed by TNF addition after 4 hrs by luciferase reporter gene assay relative to control. The class given is cell-based. In short, it runs like this: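 Cells pretreated 2 h with compound alone, then TNF added and combination treatment continued 4 h; NF-kB luciferase reporter activity measured.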

The nature of data set [9]: Solubility of the compound in water. Format: physicochemical. Particulars: buffer.

The structures appear in SMILES notation. Several values for one entry are separate records, joined by “and”; a condition that tells them apart may be missing. Equal values may be shown once. Activity calls are given as the source filed them. No cut-off for these calls is given here.

In the data set on HeLa [1], `O=C(O)c1ccc(-c2cn3c4c(sc3n2)CCCC4)cc1` showed an EC50 of 170 µM. Moreover, the Activity in the data set on HeLa [2] worked out at 50%. Besides, the outcome in the data set with HeLa [3] was inactive. In addition, the outcome in data set [4] was Active.

Consider `CCn1c2ccccc2n2cc(-c3ccc(C#N)cc3)nc12`, for which the residual activity in [5] is 25%. In addition, in [6], the outcome was inactive.

`N#Cc1ccc(-c2cn3c4c(sc3n2)C(=O)CCC4)cc1`: the EC50 in the data set on HeLa [1] worked out at 16 µM. Besides, the result (in the data set with HeLa [2]; in data set [4]) was Active. In the data set on HeLa [3], the outcome was inactive.

Take `OCc1ccc(-c2cn3c(n2)sc2ccccc23)cc1`: the residual activity in data set [5] was 34%. The result in [6] was inactive.

With `Brc1ccc(-c2cn3c(n2)sc2ccccc23)cc1`, the residual activity in data set [5] came to 20%. Also, the outcome in data set [6] was inactive.

For the compound `N#Cc1ccc(-c2cn3c4c(sc3n2)CCCC4)cc1`, the result in [7] and in data set [6] was inactive. Further, the residual activity in data set [5] came out at 18%. This compound also had a 50% effective concentration (EC50) in the data set on HeLa [1] of 1.7 µM. Moreover, in data set [4], the result was Active. Further, in [8], the Activity came out at 76%.

For `NCc1ccc(-c2cn3c(n2)sc2ccccc23)cc1` [listing 1 of 2 here], the outcome in data set [7] and in data set [6] was inactive. Moreover, the outcome in data set [4] was Active.

As for `Cl.NCc1ccc(-c2cn3c4c(sc3n2)CCCC4)cc1`, the solubility entry in data set [9] was “Soluble”. For the same compound, in data set [5], the residual activity is 23% and 35%. Further, the outcome in data set [6] was inactive.

With `COC(=O)c1ccc(-c2cn3c4c(sc3n2)CCCC4)cc1`, it took 7.7 µM to reach a half-maximal effect in the data set with HeLa [1] (EC50). Moreover, the result (in the data set on HeLa [2]; in [4]) was Active. Moreover, the outcome with HeLa [3] was inactive.

For the compound `Cc1ccc(-c2cn3c(n2)sc2ccccc23)cc1`, the residual activity in data set [5] was determined as 30%. Further, the result in [6] was inactive.

In the data set with HeLa [1], `NCc1ccc(-c2cn3c(n2)sc2ccccc23)cc1` [listing 2 of 2 here] displayed a 50% effective concentration (EC50) of 3.6 µM.

With `Cl.NCc1ccc(-c2cn3c(n2)sc2ccccc23)cc1`, the solubility entry in [9] is on record as “Soluble”.

Turning to `Nc1ccc(-c2cn3c(n2)sc2ccccc23)cc1`, in data set [5], the residual activity was found to be 23%. The result in data set [6] was inactive.

The values above are taken from ChEMBL document CHEMBL4251737, “Imidazo[2,1-b]benzothiazol Derivatives as Potential Allosteric Inhibitors of the Glucocorticoid Receptor” (ACS Med Chem Lett, 2018).
